PvdQ acylase: P. aeruginosa PvdQ acylase inhibitors, primary screen, biochemical, fluorescence, plate reader and imaging, single point; inhibition, % at 10 µM; actives 0.063% (n = 340,000); purified PvdQ acylase; AID 488965, 2010; PvdQ acylase [Pseudomonas aeruginosa LESB58]; in the data active = inhibition above about 30%, passing the limit was not always enough; inconclusive = no clear call, values can overlap the other calls
Ecoli rRNA inh: reduced GFP signal of wild-type E. coli, primary screen, bacterial rRNA inhibitor project, GFP/RFP fluorescence, OD600, single point | actives 1.6% (n = 350,000) | GFP signal change (wild-type ribosome), % (test concentration not listed) | E. coli WT GFP vs humanized-ribosome RFP mutants, 24 h; stronger effect = lower value; DMSO median 0, no signal -100;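 active = significant combined selectivity score with lowered wild-type GFP, culture density cut under 30%, mutant RFP and density less affected; inactive = any of these conditions unmet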
PDI turbidity: inhibitors of human PDI, primary screen, biochemical, turbidity, single point, plate reader | actives 0.052% (n = 350,000) | AID 588391, 2011 | PDI insulin aggregation turbidity, A650, 90 min | Protein disulfide-isomerase (Homo sapiens), P07237 | inhibition, % at 10 µM;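 active = mean inhibition across replicates of 30% or more, whatever share of single replicates reach that level; inconclusive = mean inhibition below 30% while every single replicate reaches 30%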
FN deposit inh: inhibitors of fibronectin matrix deposition, primary screen, AH1F cells, Alexa488-fibronectin fluorescence, plate reader. AH1F fibroblasts, overnight. inhibition, % at 12.6 µM. actives 0.086% (n = 350,000);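 active = mean inhibition across replicates of 30% or more, regardless of how many single replicates reach that level; inconclusive = mean under 30% yet at least half of replicates reach 30%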
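Material: AH1F fibroblast monolayer depositing Alexa488-labelled fibronectin into matrix | Input: 10000 AH1F cells/well | Medium: DMEM plus 2% serum, read in PBS | Reagent: Alexa488-fibronectin, 24 nM final in well | Compound dosing: One dose per compound, pinned | Schedule: 1 h adhesion, overnight exposure | Measured by: Fluorescence at 485 nm excitation, 525 nm emission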
ERp5 inh: inhibitors of ERp5-driven insulin aggregation, primary screen, biochemical, turbidity, absorbance 650 nm, single point; inhibition, % at 9.99 µM; actives 0.05% (n = 350,000); 90 min; AID 651711, 2012;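 active = mean replicate inhibition above about 25%, with every replicate also reaching it, limit read from the data, passing the limit was not always enough; inconclusive = only one of those two criteria met; inactive = neither criterion met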
Target sequence (Q15084 whole entry, looked up): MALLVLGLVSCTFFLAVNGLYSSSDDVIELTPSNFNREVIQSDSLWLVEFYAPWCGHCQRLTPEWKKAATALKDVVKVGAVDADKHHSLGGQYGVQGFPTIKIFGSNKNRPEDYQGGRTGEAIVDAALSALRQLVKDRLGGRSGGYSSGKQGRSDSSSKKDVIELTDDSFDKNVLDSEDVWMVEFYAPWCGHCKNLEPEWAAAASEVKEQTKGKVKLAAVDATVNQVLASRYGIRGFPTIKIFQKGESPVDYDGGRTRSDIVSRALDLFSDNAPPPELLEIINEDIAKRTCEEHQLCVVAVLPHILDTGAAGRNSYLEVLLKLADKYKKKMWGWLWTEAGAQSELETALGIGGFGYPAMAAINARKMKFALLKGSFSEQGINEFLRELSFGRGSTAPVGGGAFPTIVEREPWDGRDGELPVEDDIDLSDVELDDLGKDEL
HIV Env fusion: inhibitors of HIV-1 Env-driven cell-cell fusion, primary screen, HeLa-JRFL effector, CEM21 target cells, luciferase; AID 651610, 2012; inhibition, % at 12.3 µM; actives 1.1% (n = 360,000);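 active = mean replicate inhibition score of at least 50 and every replicate individually at or above 50; inconclusive = only one of the two criteria met; inactive = mean below 50 and not all replicates reaching 50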
HepG2 tox: cytotoxicity in HepG2 cells, dose response, cytotoxicity control, cell-based, CellTiter-Glo luminescence, cherry-pick, set 4; shares compounds with Ecoli rRNA inh; HepG2 viability, ATP luminescence, 72 h; activity change, negative = cytotoxicity, unspecified at 26 µM; 30 tested, under 10 active; AID 743480, 2014;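 active = compounds whose fitted half-maximal signal-loss concentration is at most twice their highest valid dose; inconclusive = flat curve with 30 to 70% signal loss, or poor fit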
AID977621: growth inhibition of wild-type GFP E. coli, dose response, H69 mutant RFP, cherry-pick | shares compounds with Ecoli rRNA inh | E. coli wild-type GFP strain growth, fluorescence, 24 h | activity change, negative = inhibition at 50 µM | 1,900 tested, under 10 active;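 active = Wild-type ribosome reporter drop at least double the humanized mutant ribosome reporter drop, growth loss under a set limit; inconclusive = no clear call, values can overlap the other calls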;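 note: wild-type GFP and H69 mutant RFP strains grown together 50/50 in each well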
AID977628: E. coli growth inhibition, wild-type GFP versus h24 humanized RFP strain, dose response, h24 mutant RFP vs wild-type GFP, cherry-pick; shares compounds with Ecoli rRNA inh; E. coli WT GFP strain growth, fluorescence, 24 h; activity change, negative = inhibition at 50 µM; 1,900 tested, under 10 active;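 active = compound lowering the normal-ribosome reporter at least twice as much as the humanized-ribosome reporter, growth loss under a set limit; inconclusive = no clear call, values can overlap the other calls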;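 note: wild-type GFP and h24 humanized RFP strains co-cultured 1 to 1 per well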
Of the large screens only hits and unclear results are named; the others gave an inactive call (follow-up assays come after a bar, where shown). In the library only some 2.2% were active in any assay of this set; here they are far more common.

CCOc1ccccc1NC(=O)CSc1nnnn1Cc1ccccc1	none (no result: Ecoli rRNA inh, ERp5 inh)
COc1ccccc1-c1cc2nc(NCCc3ccc(S(N)(=O)=O)cc3)ccn2n1	none (no result: PvdQ acylase, FN deposit inh)
Cc1cc(=O)n2[nH]cc(-c3ccccc3)c2n1	none
COc1ccc(CC(=O)Cc2ccc(OC)c(OC)c2)cc1OC	none (no result: PvdQ acylase)
COCC(=O)N1[C@@H](CO)[C@@H](c2ccc(-c3cccc(F)c3)cc2)C12CN(C(=O)C1CC1)C2	none (no result: PvdQ acylase, PDI turbidity, HIV Env fusion)
C[C@@H]1CCCCO[C@H](CN(C)C(=O)Nc2ccc3c(c2)OCO3)[C@H](C)CN([C@H](C)CO)C(=O)c2cc(NS(=O)(=O)c3cn(C)cn3)ccc2O1	none (no result: PvdQ acylase, PDI turbidity, FN deposit inh)
Cc1cc(C)c(OCCNC(=O)c2ccccc2Sc2ccccc2C#N)c(C)c1	Ecoli rRNA inh -25 | HepG2 tox inactive
COc1ccc2c3c(n(C)c2c1)[C@@H](CO)N(C(=O)Cc1ccccn1)CC31CN(Cc2ccccn2)C1	none (no result: PvdQ acylase, PDI turbidity, FN deposit inh, ERp5 inh, HIV Env fusion)
Fc1ccc(CSc2nnc(-c3ccco3)o2)cc1	Ecoli rRNA inh -17 | AID977621 inconclusive | AID977628 inactive
O=c1c2ccccc2cnn1Cc1n[nH]c(=S)n1C1CC2CCC1C2 (stereo unspecified)	Ecoli rRNA inh -20 | AID977621 inactive
C=CCn1c(SCC(=O)N2CCCC2=O)nc2sc(CC)cc2c1=O	Ecoli rRNA inh -23 | AID977621 inactive | AID977628 inconclusive
C[C@@H]1CCCCO[C@H](CN(C)CC2CC2)[C@H](C)CN([C@@H](C)CO)C(=O)c2cc(NC(=O)Nc3cccc4ccccc34)ccc2O1	Ecoli rRNA inh -27 (no result: PvdQ acylase, PDI turbidity, FN deposit inh, ERp5 inh) | HepG2 tox inactive
COc1ccc(CN(C)C[C@@H]2OCCCC[C@@H](C)Oc3ccc(NC(=O)Nc4ccccc4)cc3C(=O)N([C@@H](C)CO)C[C@H]2C)cc1	none (no result: PvdQ acylase, PDI turbidity, ERp5 inh)
COc1ccc(-c2cn3cc(Cl)ccc3n2)cc1OC	Ecoli rRNA inh -27 (no result: FN deposit inh, HIV Env fusion) | AID977628 inconclusive
CC(=O)N(C)C[C@@H]1Oc2c(N)cccc2C(=O)N(C)C[C@@H]1C	none (no result: PvdQ acylase, PDI turbidity, ERp5 inh, HIV Env fusion)
N#C/C(=N\Nc1ccc(S(=O)(=O)N2CCCCCC2)cc1)C(N)=S	none
COc1ccc(CNC(=O)Cc2cn(C)c3ccccc23)c(OC)c1	Ecoli rRNA inh -24 | AID977621 inactive | AID977628 inactive
Cc1nc(SCC(=O)Nc2ccc3c(c2)OCCO3)nc(C)c1C	Ecoli rRNA inh -18 | AID977621 inactive
COc1ccc(-c2csc(N)n2)cc1F	Ecoli rRNA inh -17 | AID977621 inactive | AID977628 inactive
COc1ccc(S(=O)(=O)N(C)C[C@H]2Oc3ccc(NC(=O)CCCN(C)C)cc3C(=O)N([C@@H](C)CO)C[C@@H]2C)cc1	none (no result: PvdQ acylase, PDI turbidity, FN deposit inh, HIV Env fusion)
CC(C)Oc1nc(-c2ccccc2Cl)nc2ccccc12	Ecoli rRNA inh -18 | AID977628 inactive
COc1ccc(CNC(=O)c2sc3nc4c(c(C(F)(F)F)c3c2N)CCC4)cc1OC	Ecoli rRNA inh -19 | AID977621 inactive | AID977628 inactive
CCOC(=O)c1csc(NC(=O)CC2CCCC2)n1	Ecoli rRNA inh -20 | AID977621 inactive
CCOC(=O)C1CCCN(Cc2c(Cl)cccc2Cl)C1 (stereo unspecified)	Ecoli rRNA inh -23 (no result: FN deposit inh, HIV Env fusion) | AID977621 inactive | AID977628 inactive
C[C@H]1CN([C@@H](C)CO)C(=O)c2cccc(NC(=O)Nc3cccc4ccccc34)c2O[C@H]1CN(C)Cc1ccc(-c2ccccc2)cc1	none (no result: PvdQ acylase, PDI turbidity, FN deposit inh, ERp5 inh)
COc1ccccc1OCC(=O)Nc1ccc(S(=O)(=O)N2CCCCCC2)cc1	Ecoli rRNA inh -19 (no result: FN deposit inh, HIV Env fusion) | AID977621 inactive
C[C@H](CO)N1C[C@H](C)[C@H](CN(C)C)OCCCC[C@H](C)Oc2ccc(NC(=O)Nc3cccc4ccccc34)cc2C1=O	none (no result: PvdQ acylase, PDI turbidity, FN deposit inh) | AID977621 inactive | AID977628 inconclusive
C[C@H](CO)N1C[C@H](C)[C@@H](CN(C)C(=O)C2CCCCC2)Oc2cc(-c3ccc(C(=O)N(C)C)cc3)ccc2S1(=O)=O	none (no result: PvdQ acylase, PDI turbidity, FN deposit inh)
COc1cccc(NC(=O)COC(=O)Cc2ccc(Cl)cc2)c1	Ecoli rRNA inh -36 | AID977621 inactive
O=C(NCc1ccccc1)c1ccc([N+](=O)[O-])cc1	HIV Env fusion inconclusive (no result: PvdQ acylase, PDI turbidity)
CCCNC(=O)Nc1ccc2c(c1)C(=O)N(C)C[C@@H](OC)[C@H](C)CN(CC1CCCC1)[C@@H](C)CO2	none (no result: PvdQ acylase, PDI turbidity, ERp5 inh, HIV Env fusion)
CC[C@@H]1CC=CC[C@@H](C)Oc2ccccc2C(=O)N(C)[C@@H](C(C)C)C(=O)N1 (mixture of isomers)	none (no result: PvdQ acylase, PDI turbidity, ERp5 inh, HIV Env fusion)
Nc1nc(-c2cc(-c3ccccc3)no2)cs1	Ecoli rRNA inh -19 | AID977621 inactive | AID977628 inconclusive
Cc1noc(C)c1S(=O)(=O)Nc1ccc2c(c1)C(=O)N([C@@H](C)CO)C[C@H](C)[C@H](CN(C)C(=O)C1CCCCC1)OCCCC[C@H](C)O2	none (no result: PvdQ acylase, PDI turbidity, FN deposit inh)
C[C@@H]1CN(C)C(=O)c2cccc(N(C)C)c2O[C@@H]1CN(C)C	none (no result: PvdQ acylase, PDI turbidity, ERp5 inh, HIV Env fusion)
CN(C)CC(=O)N1CC2(C1)[C@H](c1ccccc1)[C@H](CO)N2S(=O)(=O)c1ccccc1	none (no result: PvdQ acylase, PDI turbidity, FN deposit inh, HIV Env fusion)
O=C(Nc1ccc2ncccc2c1)c1cccc(Br)c1	none
COc1ccc(OC)c(NC(=O)CN(C)CC(=O)Nc2ccccc2Br)c1	Ecoli rRNA inh -25 | AID977621 inactive | AID977628 inconclusive
COc1ccc(C2CC(c3ccc(Br)cc3)=NN2C(=O)CN2CCCC2)cc1 (stereo unspecified)	Ecoli rRNA inh -19 | AID977621 inactive | AID977628 inconclusive
CN1c2ccc(Cl)cc2C(=O)NC1C1CC=CCC1 (stereo unspecified)	Ecoli rRNA inh -23 | AID977621 inactive
C[C@@H]1CN([C@@H](C)CO)S(=O)(=O)c2ccc(-c3cccnc3)cc2O[C@@H]1CN(C)Cc1cncnc1	none (no result: PvdQ acylase, PDI turbidity)
C[C@@H]1CCCCO[C@@H](CN(C)C)[C@@H](C)CN([C@H](C)CO)C(=O)c2cc(NC(=O)Nc3cccc4ccccc34)ccc2O1	none (no result: PvdQ acylase, PDI turbidity, FN deposit inh) | AID977621 inactive | AID977628 inconclusive
CC(C)(C)CC(=O)NCCc1csc(-c2ccccc2)n1	Ecoli rRNA inh -16 | AID977621 inactive | AID977628 inconclusive
CN(CC(=O)Nc1ccc(S(=O)(=O)N2CCCC2)cc1)CC(=O)Nc1ccc(F)c(F)c1F	Ecoli rRNA inh -33 | AID977621 inactive | AID977628 inconclusive

Screens deposited in PubChem by Broad Institute.
